Bioassay records: PubChem, several laboratories
Most compounds without a hit are left out; they make up all but 1.9% or so of the library.
p-CIP stab down = lowers stability of the mouse p/CIP coactivator protein; F442A p/CIP-EGFP cells, EGFP fluorescence, 16 h; hit rate 0.01% among 290,000; decrease of EGFP signal, % at 10 µM; AID 1984;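 active means EGFP signal decrease of at least 30% at 10 µM or well 3 SD below plate mean, unless failing retest; inactive means the rest, including hits failing retest or dose response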
IMP-1 inh = blocks Pseudomonas aeruginosa IMP-1 metallo-beta-lactamase. hit rate 0.45% among 290,000. purified IMP-1, nitrocefin hydrolysis, epi-absorbance fluorescence. inhibition, % at 5.6 µM. AID 1556;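 active means inhibition above the mean plus 3 SD of all compounds in the same screening run, cut at about 4.5% in these data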;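 further: 0% = IMP-1 with DMSO and 100% = DMSO wells lacking enzyme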
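System: purified recombinant IMP-1 beta-lactamase. Medium: Zinc- and detergent-supplemented HEPES buffer, pH 7.1. Compound: one 5.6 µM dose […]. Schedule: 15 min preincubation plus 25 min reaction at 25 °C. Technique: Epi-absorbance fluorescence, 480 nm excitation, 530 nm emission.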
T cell modulator = T cell immune modulation candidate | response (vesicle binding), % at 7 µM | hit rate 0.068% among 330,000 | 2C CD8+ T cell-vesicle binding, flow cytometry; stronger effect = lower value;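 active means response, share of CD8 T cells binding vesicles, and their 90th percentile fluorescence all below set limits, cut at about 80% in these data, passing the limit was not always enough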;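 further: values below 100% mean blocked vesicle binding to the CD8+ T cells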
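Read-out – percent CD8+ FL2 mean versus row control · System – murine 2C transgenic CD8+ T lymphocytes · Times – 1.5 h cell–vesicle binding at 37 °C, then 20 min icy labelling · Control set – naked vesicles low, QL9 vesicles with vehicle high · Detection – cytometric PE anti-B7-1 and Alexa647 anti-CD8 signals after 1% paraformaldehyde fixation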
CTSL1 counter = counter-screen for PFM18AAP inhibitors: inhibitors of F. hepatica cathepsin L1. recombinant F. hepatica cathepsin L1, Z-Leu-Arg-MCA fluorescence. inhibition, % at 5.96 µM. hit rate 0.49% among 300,000. AID 1906;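 active means inhibition above the mean of all tested compounds plus 3 SD, set per screening campaign, cut at about 17% in these data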;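 further: 0% = plate median of test compound wells and 100% = 1 µM Z-Phe-Ala-diazomethylketone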
VIM-2 inhibitor = blocks Pseudomonas aeruginosa VIM-2 metallo-beta-lactamase; AID 1527; inhibition, % at 5.6 µM; hit rate 0.89% among 290,000; purified VIM-2, nitrocefin hydrolysis, epi-absorbance fluorescence;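 active means inhibition above the mean of all tested compounds plus 3 SD, cutoff set per screening run, cut at about 7.5% in these data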;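 further: red hydrolysis product quenches plate fluorescence so inhibitors raise well fluorescence; 0% = enzyme with DMSO and 100% = DMSO without enzyme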
SUMO HTRF inh = SUMOylation inhibition | P63279 | HTRF SUMOylation assay, SAE1/SAE2 + UBC9, in vitro | inhibition, % at 35 µM | AID 2006 | hit rate 0.36% among 290,000; in the data active means inhibition above about 50%, passing the limit was not always enough
Target sequence (P63279 whole entry, looked up): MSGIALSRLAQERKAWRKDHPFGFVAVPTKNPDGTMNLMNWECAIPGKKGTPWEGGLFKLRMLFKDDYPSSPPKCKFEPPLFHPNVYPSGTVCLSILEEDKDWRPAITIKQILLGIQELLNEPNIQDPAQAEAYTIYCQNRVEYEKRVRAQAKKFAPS
* = called active by the depositor; i = inactive; · = no result given.

SMILES	p-CIP stab down	IMP-1 inh	T cell modulator	CTSL1 counter	VIM-2 inhibitor	SUMO HTRF inh
Cc1onc(-c2ccccc2)c1C(=O)NCC(O)c1ccccc1 (stereo not given)	2	-2	250	-2	-3	7
Oc1c(Cl)cc(Cl)cc1CNc1ccc(Br)cn1	4	6.1*	342	5	-2	3
CCOC(=O)c1cc2c(=O)n3cccc(C)c3nc2n(CCCOC)c1=NC(=O)c1cccnc1	-21	-3	931	6	10*	35
CC(/C=C/c1ccc(C)o1)=C\C(=O)O	-4	-2	66*	14	-2	1
COc1cccc(NS(=O)(=O)c2ccc3c(c2)C2C=CCC2C(c2ccc(C(=O)O)cc2)N3)c1 (stereo not given)	-3	22*	421	-3	-5	·
CNc1ccc(Br)cc(C(=O)/C=C/c2ccc(OC)cc2OC)c1=O	0	0	224	4	-2	26
CC(=O)N(CCC(c1ccccc1)c1ccco1)Cc1cccs1 (stereo not given)	-4	-1	97	22*	-1	-11
c1nc(N2CCOCC2)c2sc3nc(N4CCOCC4)c4c(c3c2n1)CCCC4	·	-2	·	·	-3	·
NCCc1c(-c2ccccc2)n(-c2ccccc2)c2ccccc12	-4	-2	·	·	-2	9
O=C(O)C/C(=C\c1ccc2c(c1)OCO2)c1nc2ccccc2s1	-9	-2	474	2	8.0*	19
CCOc1ccc(/C=C/C(=O)OC(C)C(=O)NC2CCCCC2C)cc1OC (stereo not given)	·	·	425	-9	·	·
NC(=O)C1=C[C@@H](c2csc3ccccc23)C[C@@H](OCCCCO)O1	-2	6.3*	i	-2	3	-2
CCCCCC(=O)NCC(C)NC(=O)CCCCC (stereo not given)	-11	-1	0.0*	2	-1	-11
CC(=O)Nc1ccc(NC(=O)c2ccco2)cc1	4	-3	399	-1	-3	8
O=C(COC(=O)/C=C/c1ccco1)NC1CCCCC1	·	·	386	·	·	·
O=C1c2ccccc2C(=O)C12OC(c1ccccc1)C1(C(=O)c3ccccc3C1=O)C2c1ccc([N+](=O)[O-])cc1 (stereo not given)	·	-5	269	1	-3	·
CC1=NN(c2ccccc2)C(=O)C1N=Nc1ccc(S(N)(=O)=O)cc1 (stereo not given)	1	-1	389	19*	-1	42
COc1ccc(OC)c2sc(N(CCN(C)C)C(=O)/C=C/c3cccs3)nc12	-6	11*	356	5	5	-7
CCSc1ccc([C@@H]2[C@H]3C(=O)N(C)C(=O)[C@H]3[C@]3(C(=O)OC)CCCCN23)cc1OC	·	·	428	-3	·	·
Cc1ccc2ccc3cccnc3c2n1	·	-27	218	-1	9.5*	·
Cc1cc(C)c(NC(=O)CN(C)C(=O)c2ccc(OCc3ccccc3)cc2)c(C)c1	·	·	468	·	·	·
CCNC(=O)NC(=O)CSc1ccc(S(=O)(=O)N(C)C2CCCCC2)cn1	·	·	810	·	·	·
O=C(Nc1ccc(Nc2ccncc2)cc1)c1ccc(Nc2ccnc3ccc([N+](=O)[O-])cc23)cc1[N+](=O)[O-]	-9	9.1*	70	-2	2	46
O=c1[nH]c(SCc2nc3ccccc3c(=O)n2-c2ccccc2)nc2ccccc12	3	1	174	-4	2	-4
CSc1nc2ccsc2c(=O)n1-c1ccccn1	-2	-4	164	1	-2	2
SMILES	p-CIP stab down	IMP-1 inh	T cell modulator	CTSL1 counter	VIM-2 inhibitor	SUMO HTRF inh
CCOC(=O)c1ccc(S(=O)(=O)NCCNCc2ccccc2)cc1	·	·	347	·	·	·
Cc1c(NS(=O)(=O)c2cc(NC(=O)CCN3CCCC(C)C3)ccc2Cl)c(=O)n(-c2ccccc2)n1C (stereo not given)	-12	-3	260	-2	-3	10
CCSC1=N/C(=C\C=C2/Oc3ccccc3N2CC)C(=O)S1	-117	-1	292	-4	-1	13
CC(=O)OC[C@]12CC[C@H]3[C@@](C)(CC[C@H]4C(C)(C)CCC[C@]34C)[C@@H]1C[C@@H](C1=CC(=O)O[C@@H]1OC(C)=O)O2	·	·	0.0*	·	·	·
O=C(CSC1=NNC(c2ccccn2)S1)Nc1ccc(C(F)(F)F)cc1 (stereo not given)	-20	-2	458	-2	-4	-104
O=C(CC1SC(=O)N(c2ccccc2)C1=O)Nc1cccc2ccccc12 (stereo not given)	-17	4.8*	167	1	0	48
COc1ccc(C(=O)NNC(=S)NC(=O)c2ccco2)cc1	-6	-3	307	1	-1	6
N#Cc1cc(C(=O)Cc2ccccc2)c[nH]1	2	-2	151	0	-2	-5
CCN1CCN(C(C)CCc2ccccc2)CC1 (stereo not given)	12	-2	190	3	-2	8
CCOC(=O)C1=C(C)Nc2sc(C(=O)c3ccc(OC)cc3)c(N)c2C1c1ccc(C(=O)OC)cc1 (stereo not given)	0	-3	279	3	11*	4
NC(=S)N/N=C/c1ccccc1OCCSc1ccc(Cl)cc1	-14	-4	224	25*	-2	5
CC(C)C(=O)Nc1cccc(C(=O)Nc2ccc(S(=O)(=O)Nc3nccs3)cc2)c1	-1	-3	300	-5	-1	0
Cc1ccc(S(=O)(=O)N2CCN(C(=O)COC(=O)c3ccc(O)cc3)CC2)c(C)c1	·	·	344	-3	·	·
Cc1cc(C)c(C)c(S(=O)(=O)NCC(=O)Nc2ccccc2F)c1C	-5	-4	·	·	-4	4
C=CCn1c(C)c(/C=C/c2cc[n+](C)cc2)c2ccccc21	-784	4	830	13	9.3*	11
O=C(O)c1nnn(-c2cc(C(F)(F)F)cc(C(F)(F)F)c2)c1-c1ccccc1	-17	-1	579	46*	-3	-4
O=C(CSc1nc2nn(-c3ccccc3)c(=O)c-2c2n1CCCCC2)NCCCc1ccccc1	-12	-1	271	0	-1	-10
Cc1ccn2c(=O)c(C(=O)NCCCN3CCCC3=O)c(O)nc2c1	-12	-1	660	50*	1	5
CCc1cc2c(=O)n(Cc3ccco3)c(SCC(=O)N3CCCc4ccccc43)nc2s1	2	6.0*	239	0	3	26
CCOC(=O)C1=C(C)C/C(=N\NC(=O)c2ccccc2O)CC1	14	-3	149	5	-4	-2
CC(/C=N/n1c(-c2cc(C)[nH]n2)n[nH]c1=S)=C\c1ccccc1	6	-5	718	-1	0	3
S=c1[nH]nc(CCc2nc3ccccc3[nH]2)n1-c1ccccc1	-17	-3	235	-3	7.8*	12
O=C1c2ccccc2S(=O)(=O)c2cc(C(=O)N3CCN(c4ccc(Cl)cn4)CC3)ccc21	·	·	507	17*	·	·
Cc1ccc(-n2nc3c(=O)n(CCCC(=O)NCCN4CCN(C)CC4)nc(C)c3c2C)cc1	14	4.9*	299	-6	2	-7
